Assay outcomes deposited in PubChem BioAssay by several laboratories.
Avidin fluor – green autofluorescence of compounds with avidin beads – biophysical, 488/530 nm, flow cytometry, artefact control, profiling panel; fluorescence (KMESF) at 10 µM; hit rate 0.38% among 220,000; compound fluorescence 488/530 nm; active compounds read high; in the data active = fluorescence above about 47
GSH fluor – compound fluorescence on glutathione beads, profiling panel, artefact control, biophysical, 488/530 nm, flow cytometry; GSH beads flow cytometry, compound fluorescence 488/530 nm; active compounds read high; fluorescence (KMESF) at 10 µM; hit rate 0.25% among 190,000; in the data active = fluorescence above about 89;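 also: glutathione beads carrying GST-tagged Bcl family fusion proteins plus one bare bead set; values are compound well signal with DMSO vehicle wells as background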
ABCB1 block – ABCB1 efflux pump inhibitors, primary screen, cell-based, multiplex, flow cytometry, ABCG2 counter-screen; ATP-dependent translocase ABCB1 (Homo sapiens), P08183; CCRF-Adr cells, JC-1 efflux; inhibition, % at 6.6 µM; hit rate 0.067% among 190,000; AID 1326, 2008; in the data active = inhibition above about 40%;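 also: 0% = vehicle and 100% = reference inhibitor; higher value means more JC-1 retained so stronger ABCB1 efflux block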
PKD1 inh – inhibitors of human PKD1 kinase, biochemical, fluorescence polarization; Serine/threonine-protein kinase D1 (Homo sapiens), Q15139; PKD1 kinase fluorescence polarization assay; inhibition, % (test concentration not listed); hit rate 0.056% among 200,000
Target sequence (Q15139 whole entry, looked up): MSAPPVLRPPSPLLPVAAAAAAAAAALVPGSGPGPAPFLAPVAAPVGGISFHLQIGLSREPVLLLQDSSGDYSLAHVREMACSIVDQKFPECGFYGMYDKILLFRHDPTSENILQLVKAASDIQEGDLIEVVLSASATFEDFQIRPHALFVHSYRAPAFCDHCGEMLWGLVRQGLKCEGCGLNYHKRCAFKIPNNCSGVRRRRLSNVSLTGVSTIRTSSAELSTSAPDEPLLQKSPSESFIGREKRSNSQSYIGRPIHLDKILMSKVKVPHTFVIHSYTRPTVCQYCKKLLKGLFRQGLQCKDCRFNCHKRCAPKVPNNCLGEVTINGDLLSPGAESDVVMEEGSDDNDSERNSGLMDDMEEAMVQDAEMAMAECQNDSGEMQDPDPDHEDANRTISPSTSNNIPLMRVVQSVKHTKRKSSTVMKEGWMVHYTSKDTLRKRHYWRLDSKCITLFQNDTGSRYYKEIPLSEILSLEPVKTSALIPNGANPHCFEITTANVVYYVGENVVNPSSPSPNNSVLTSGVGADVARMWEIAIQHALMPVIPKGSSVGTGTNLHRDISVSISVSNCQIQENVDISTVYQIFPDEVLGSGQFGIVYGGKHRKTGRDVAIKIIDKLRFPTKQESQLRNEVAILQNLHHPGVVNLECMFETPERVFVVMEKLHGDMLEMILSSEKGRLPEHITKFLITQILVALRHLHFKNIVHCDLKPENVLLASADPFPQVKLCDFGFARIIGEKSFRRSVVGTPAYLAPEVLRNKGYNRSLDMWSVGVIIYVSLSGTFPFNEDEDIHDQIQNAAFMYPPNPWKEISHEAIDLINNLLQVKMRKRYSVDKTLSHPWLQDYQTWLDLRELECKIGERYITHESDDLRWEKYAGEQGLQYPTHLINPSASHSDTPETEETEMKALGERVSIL
L major viab – Leishmania major promastigote growth inhibition, primary screen | hit rate 9% among 200,000 | AID 1063, 2008 | Leishmania major promastigotes, resazurin fluorescence viability | inhibition, % at 10 µM;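 also: promastigotes grown with compound for 44 hours at 28 °C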
ABCG2 inh – ABCG2 efflux pump inhibitors, primary screen, multiplex with ABCB1, IgMXP3 cells, flow cytometry; inhibition, % at 6.6 µM; AID 1325, 2008; JC-1 efflux; hit rate 0.1% among 190,000;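 active = inhibition above 80%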;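 also: 0% = DMSO and 100% = nicardipine control wells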
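Incubation: cells with compound and JC-1, 10 min at 25 °C, rotating, no wash / Test system: IgMXP3 (ABCG2) plus far-red-tagged CCRF-Adr (ABCB1) cells / Compound dosing: one concentration, 6.6 µM final / Also added: JC-1 fluorescent substrate / Evaluation: efflux inhibition in percent versus controls / Detection: flow cytometry, 530 nm JC-1 signal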
The depositor's hits bear a star; · = not tested or not shown. Many of the other results were omitted from the sample, so hits are more common in it than they were. Rule as the data show it, unless noted: active = inhibition above about 50%; inactive = the rest.

SMILES	Avidin fluor	GSH fluor	ABCB1 block	PKD1 inh	L major viab	ABCG2 inh
Cc1nn(C)cc1CN1CCCC(C(=O)c2ccc(-c3ccccc3)cc2)C1 (centres undefined)	10	10	1	-3	90*	-3
Cc1nc2ccccn2c1C(=O)CSc1ccccc1	11	14	0	-1	6	5
CC(C)CC(=O)NC(NCC1CCCO1)C(Cl)(Cl)Cl (centres undefined)	11	51	0	-8	-8	-1
CC(c1ccco1)N(C(=O)C12CC3CC(CC(C)(C3)C1)C2)c1ccccn1 (centres undefined)	11	27	0	-2	6	19
COc1ccc(Nc2nc(NC(C)(C)C)nc(N3CCCC3)n2)c(OC)c1	6	43	0	1	96*	17
O=c1ccn(Cc2ccc(F)cc2)c2ccnc(C(F)(F)F)c12	2	10	1	-8	-2	9
N#Cc1c(N)nc2c(c1N)CC(CCl)O2 (centres undefined)	13	3	-1	16	57*	-4
O=C(c1cnsn1)N1CCC(CO)(Cc2ccc(Cl)cc2)CC1	11	17	1	-1	-3	3
CCOc1ccc(NC(=O)C(C)O)c(NS(=O)(=O)c2ccc(CCNC(C)=O)cc2)c1 (centres undefined)	10	31	0	4	-1	6
CCCCn1nnc(NC(=O)c2ccc(-c3cccc([N+](=O)[O-])c3)o2)n1	8	12	1	-6	56*	4
N#Cc1c(NCCCO)nc(-c2ccccc2)c2c1CCCC2	15	22	1	-5	2	3
COc1ccc(C2CC(=O)c3c(ccc4ccccc34)N2)cc1OC (centres undefined)	27	9	1	-1	100*	3
C/C(CC(=O)NCc1ccccc1)=N\NC(N)=S	10	20	1	11	-5	5
CCn1c(SCC(=O)Nc2cc(C)on2)nnc1-c1c[nH]c2ccccc12	7	18	1	3	3	6
COc1ccc2c(c1)CCc1c(C(=O)N(C)c3ccccc3)noc1-2	8	10	0	-8	19	6
COCCCNCCOc1ccccc1-c1ccccc1	7	11	·	-3	47	·
N=c1c(C(=O)NCc2ccc(F)cc2)cc2c(=O)n3ccccc3nc2n1CC1CCCO1 (centres undefined)	90*	16	4	6	23	5
CC(O)c1cccc(NC(=O)CCC(=O)O)c1 (centres undefined)	6	261*	0	3	-7	1
COc1ccccc1CC(=O)Nc1ccc2c(c1)C(=O)NC2=O	8	14	0	9	100*	15
S=C(Nc1ccccc1Cl)N(Cc1ccccc1)Cc1cccnc1	10	22	0	-1	91*	1
Cc1cc(NC(=O)c2cc(-c3cccs3)nc3ccccc23)no1	233*	18	1	-3	-1	2
COc1ccccc1-c1cc(C(=O)NCc2ccccc2)no1	48*	15	0	-2	-1	1
CCOc1ccc(S(=O)(=O)NCc2ccc(OC)cc2)c2cccnc12	6	25	1	-4	90*	15
Cc1ccc(OCC(=O)Nc2cccc(S(=O)(=O)N3CCCCC3)c2)c([N+](=O)[O-])n1	8	10	1	-1	14	28
CCN(CC)CCCn1c(=S)[nH]c2ccccc2c1=O	37	14	0	-7	1	2
COC(=O)Nc1ccc(S(=O)(=O)N2CCCC(C(=O)NC3CCS(=O)(=O)C3)C2)cc1 (centres undefined)	11	5	0	10	58*	-9
Cc1cc(=O)[nH]c(N/N=C/c2ccc(OC(=O)c3cccnc3)cc2)n1	25	8	0	-5	17	1
OC(COCc1ccccc1)CN1CCN(c2ccccc2)CC1 (centres undefined)	9	35	0	-7	90*	0
